According to ChEMBL document CHEMBL3526127, “Absorption, elimination, and metabolism of CS-1036, a novel α-amylase inhibitor in rats and monkeys, and the relationship between gastrointestinal distribution and suppression of glucose absorption” (Drug Metab Dispos, 2013):
One block for each compound: values may come before it.

How the values were obtained:
[1] = Half life in cynomolgus monkey at 3 mg/kg, po administered as single dose by LC-MS/MS method; assay type: ADME, organism-based, Macaca fascicularis; parameters: dose 3 mg/kg, route oral; conditions: in vivo
Summary of the method: (§1)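 Male F344 rats (146–185 g) and male cynomolgus monkeys (3.48–4.29 kg), n = 4 each, fasted overnight, received single iv or oral doses of 0.3, 1.0, 3.0 or 10.0 mg/kg. Monkeys had 2-week washouts between doses. Plasma was sampled to 48 h and assayed by LC-MS/MS with deuterated internal standard. Noncompartmental analysis: tmax observed; t1/2 by regression on ≥3 terminal log points; Vss = dose·AUMC/(AUC0–inf)²; Foral = oral/iv AUC0–inf at the same dose.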

[2] = Half life in cynomolgus monkey at 10 mg/kg, po administered as single dose by LC-MS/MS method; assay type: ADME, organism-based, Macaca fascicularis; parameters: dose 10 mg/kg, route oral; conditions: in vivo; summary of the method: as §1
[3] = Oral bioavailability in cynomolgus monkey at 3 mg/kg administered as single dose by LC-MS/MS method; assay type: ADME, organism-based, Macaca fascicularis; conditions: in vivo; summary of the method: as §1
[4] = AUClast in cynomolgus monkey at 0.3 mg/kg, iv administered as single dose by LC-MS/MS method; assay type: ADME, organism-based, Macaca fascicularis; parameters: time 0 - last, dose 0.3 mg/kg, route intravenous; conditions: plasma
Summary of the method: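 Fasted male F344 rats (146–185 g) or male cynomolgus monkeys (3.48–4.29 kg), n = 4 per dose, given single iv or oral dose of 0.3, 1.0, 3.0 or 10.0 mg/kg; monkeys dosed with 2-week washouts. Blood sampled to 48 h; plasma stored frozen. LC-MS/MS with deuterated internal standard. Noncompartmental analysis: AUClast by trapezoidal rule; AUC0–inf = AUClast + Ctz/terminal rate constant; mean ± S.D.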

[5] = Half life in cynomolgus monkey at 1 mg/kg, po administered as single dose by LC-MS/MS method; assay type: ADME, organism-based, Macaca fascicularis; parameters: dose 1 mg/kg, route oral; conditions: in vivo; summary of the method: as §1
[6] = Cmax in cynomolgus monkey at 3 mg/kg, po administered as single dose by LC-MS/MS method; assay type: ADME, organism-based, Macaca fascicularis; parameters: dose 3 mg/kg, route oral; conditions: in vivo
Summary of the method: (§2)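 Fasted male F344 rats (146–185 g) and cynomolgus monkeys (3.48–4.29 kg), n = 4 each, received a single oral dose; monkeys had 2-week washouts. Plasma sampled up to 48 h, stored at […], assayed by LC-MS/MS with a deuterated internal standard. Cmax taken from observed data by noncompartmental analysis; mean ± S.D. (n = 3 or 4).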

[7] = Cmax in cynomolgus monkey at 0.3 mg/kg, po administered as single dose by LC-MS/MS method; assay type: ADME, organism-based, Macaca fascicularis; parameters: dose 0.3 mg/kg, route oral; conditions: in vivo; summary of the method: as §2
[8] = Cmax in F344 rat at 3 mg/kg, po administered as single dose by LC-MS/MS method; assay type: ADME, organism-based; parameters: dose 3 mg/kg, route oral; conditions: in vivo
[9] = Tmax in cynomolgus monkey at 3 mg/kg, po administered as single dose by LC-MS/MS method; assay type: ADME, organism-based, Macaca fascicularis; parameters: dose 3 mg/kg, route oral; conditions: in vivo; summary of the method: as §1
Rattus norvegicus = test: Reduction in plasma glucose in starch loaded po dosed ZDF rat; assay type: functional
Summary of the method: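 Male ZDF rats were acclimatized to 10 weeks of age and fasted overnight (n = 8 per group). They were given oral compound (0–0.1 mg/kg) in starch suspension (2 g/kg); a nonstarch control received water at 10 ml/kg. Plasma glucose was measured at −15 min (taken as baseline) and at 0.5, 1, 2 and 4 h with an automatic analyzer. ΔAUC of glucose change was calculated by the trapezoidal rule. ED50 came from a sigmoid Emax model bounded by the starch and nonstarch controls, and groups were compared by Dunnett test.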

[10] = Volume of distribution at steady state in cynomolgus monkey at 10 mg/kg, iv administered as single dose by LC-MS/MS method; assay type: ADME, organism-based, Macaca fascicularis; parameters: dose 10 mg/kg, route intravenous; conditions: in vivo, read-out: Vdss; summary of the method: as §1
[11] = Tmax in cynomolgus monkey at 1 mg/kg, po administered as single dose by LC-MS/MS method; assay type: ADME, organism-based, Macaca fascicularis; parameters: dose 1 mg/kg, route oral; conditions: in vivo; summary of the method: as §1
[12] = Tmax in F344 rat at 10 mg/kg, po administered as single dose by LC-MS/MS method; assay type: ADME, organism-based; parameters: dose 10 mg/kg, route oral; conditions: in vivo; summary of the method: as §1
[13] = Tmax in F344 rat at 1 mg/kg, po administered as single dose by LC-MS/MS method; assay type: ADME, organism-based; parameters: dose 1 mg/kg, route oral; conditions: in vivo; summary of the method: as §1
[14] = Drug excretion in F344 rat expired air at 1 mg/kg, iv administered as single dose after 0 to 48 hrs by scintillation counting method; assay type: ADME, organism-based; parameters: dose 1 mg/kg, route intravenous; conditions: in vivo
Summary of the method: (§3)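 Fasted F344 rats (152–156 g iv via tail vein; 154–159 g oral; n = 4) received [14C]-labelled drug at 1 mg/kg (41.9 µCi/kg). Animals were kept in metabolic cages; urine and feces were collected to 168 h, and expired CO2 was trapped in 2-aminoethanol/2-methoxyethanol (1:1) to 48 h. Samples were counted by liquid scintillation (feces homogenized). Results are % of dose, mean ± S.D.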

[15] = Drug excretion in F344 rat urine at 1 mg/kg, iv administered as single dose after 0 to 168 hrs by scintillation counting method; assay type: ADME, organism-based; parameters: dose 1 mg/kg, route intravenous; conditions: in vivo; summary of the method: as §3
[16] = Drug excretion in bile duct cannulated F344 rat bile at 1 mg/kg, po administered as single dose after 0 to 48 hrs by scintillation counting method; assay type: ADME, organism-based; parameters: dose 1 mg/kg, route oral; conditions: in vivo
Summary of the method: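 Common bile duct was cannulated under diethyl ether in fasted F344 rats. After recovery, [14C]-labelled drug (1 mg/kg, 41.9 µCi/kg) was given iv via tail vein or by oral gavage (n = 4). Rats were held in Bollman cages and bile was collected at 4°C over 0–48 h intervals. Bile was counted by liquid scintillation; % of dose.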

[17] = Drug metabolism in human liver S9 fractions at 0.42 uCi/ml assessed as metabolite formation in presence of NADPH after 1 hr at 37 degC by LC-MS/MS method; assay type: ADME, subcellular, Liver S9 fraction; conditions: s9, 1 h
[18] = Drug metabolism in anaerobic culture broth of F344 rat cecal content assessed as 1,4-dideoxy-1,4-imino-D-arabinitol formation at 63.5 uCi/ml after 24 hrs at 35 degC by LC-MS/MS method; assay type: ADME
[19] = Drug excretion in cynomolgus monkey feces at 3 mg/kg, iv administered as single dose after 0 to 336 hrs by scintillation counting method; assay type: ADME, organism-based, Macaca fascicularis; parameters: dose 3 mg/kg, route intravenous; conditions: in vivo
Summary of the method: (§4)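 Fasted cynomolgus monkeys (n = 4) received [14C]-labelled drug at 3 mg/kg, iv via saphenous vein (191 µCi/kg) or orally by stomach catheter (156.5 µCi/kg). Urine, feces and water cage-wash were collected to 336 h. Samples were counted by liquid scintillation; feces were homogenized in 4-fold water. Results are % of dose, mean ± S.D.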

Cynomolgus monkey [20] = test: Drug excretion in cynomolgus monkey assessed as drug level found during cage washing at 3 mg/kg, iv administered as single dose after 0 to 336 hrs by scintillation counting method; assay type: ADME, organism-based, Macaca fascicularis; parameters: dose 3 mg/kg, route intravenous; conditions: in vivo; summary of the method: as §4
Cynomolgus monkey [21] = test: Total drug excretion in cynomolgus monkey at 3 mg/kg, po administered as single dose after 0 to 48 hrs by scintillation counting method; assay type: ADME, organism-based, Macaca fascicularis; parameters: dose 3 mg/kg, route oral; conditions: in vivo
Summary of the method: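 Fasted male cynomolgus monkeys (n = 4) were dosed with 14C-labelled drug at 3 mg/kg, iv via saphenous vein (191 µCi/kg) or orally by stomach catheter (156.5 µCi/kg). Urine, feces and cage-wash water were collected to 336 h. Radioactivity was measured by liquid scintillation counting, with feces homogenized in water, and expressed as % of dose.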

Cynomolgus monkey [22] = test: Drug excretion in cynomolgus monkey assessed as drug level found during cage washing at 3 mg/kg, po administered as single dose after 0 to 336 hrs by scintillation counting method; assay type: ADME, organism-based, Macaca fascicularis; parameters: dose 3 mg/kg, route oral; conditions: in vivo; summary of the method: as §4
[23] = Drug metabolism in po dosed monkey urine assessed as 1,4-dideoxy-1,4-imino-D-arabinitol formation by LC-MS/MS method; conditions: cynomolgus monkey, in vivo

- half-life [1]: 2.12 h
- half-life [2]: 12.6 h
- bioavailability [3]: 1.05%
- AUC(0-t) [4]: 2000 ng·h/mL
- half-life [5]: 1.29 h
- Cmax [6]: 44.8 ng/mL
- Cmax [7]: 5.23 ng/mL
- Cmax [8]: 113 ng/mL
- Tmax [9]: 1.75 h
- Vd [10]: 0.217 L/kg
- Tmax [11]: 1.75 h
- Tmax [12]: 0.438 h
- Tmax [13]: 0.417 h
Structure (SMILES): C[C@H]1O[C@@H](O[C@H]2[C@H](O)[C@@H](O)[C@@H](O[C@H]3[C@H](O)CN[C@@H]3CO)O[C@@H]2CO)[C@H](O)[C@@H](O)[C@@H]1O
- ED50 (Rattus norvegicus): 0.015 mg/kg
- inhibition (Rattus norvegicus): Dose-dependent effect

- Drug excretion [14]: 0.82%
- Drug excretion [15]: 77.21%
- Drug excretion [16]: 0.59%
- Drug metabolism [17]: metabolite_not_detected
- Drug metabolism [18]: metabolite_detected
- Drug excretion [19]: 0.66%
- Drug excretion (Cynomolgus monkey [20]): 14.5%
- Drug excretion (Cynomolgus monkey [21]): 83.8%
- Drug excretion (Cynomolgus monkey [22]): 1.35%
- Drug metabolism [23]: metabolite_detected
Structure (SMILES): C[C@H]1O[C@@H](O[C@H]2[C@H](O)[C@@H](O)[C@@H](O[14C@H]3[14C@H](O)[14CH2]N[14C@@H]3[14CH2]O)O[C@@H]2CO)[C@H](O)[C@@H](O)[C@@H]1O
